The values below come from ChEMBL document CHEMBL3425481, “Design, synthesis and anticancer activity of matrine-1H-1,2,3-triazole-chalcone conjugates” (Bioorg Med Chem Lett, 2015).

Calls of active or inactive are those of the source. The rule behind the calls is not given here.

The term IC50 denotes the concentration at which inhibition is half-maximal.

Experiment [1] deals with A549. The experiment in a line: Antitumor activity against human A549 cells xenografted in Balb/ca-nu mouse assessed as tumor growth inhibition at 5 mg/kg, iv dosed every 3 days for total of 7 dosing rounds measured on day 16 after treatment. In kind it is functional. As to conditions: read-out: TGI. Put shortly: (§1)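 A549 xenograft in mice, dosed by tail vein injection every 3 days; vehicle saline plus 0.2% Tween 80. n = 8 per treatment group, 6 in the vehicle group. Mean ± SE.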

For experiment [2], the system named is A549. Nature of the experiment: Antitumor activity against human A549 cells xenografted in Balb/ca-nu mouse assessed as tumor growth inhibition at 10 mg/kg, iv dosed every 3 days for total of 7 dosing rounds measured on day 8 after treatment. In kind it is functional, organism-based. Also on record: dose 10 mg/kg. Put shortly: as §1
(In xenograft studies the graft and the host belong to different species.)

Experiment [3] deals with A549. The experiment in a line: Antitumor activity against human A549 cells xenografted in Balb/ca-nu mouse assessed as tumor growth inhibition at 5 mg/kg, iv dosed every 3 days for total of 7 dosing rounds measured on day 20 after treatment. The settings on record: read-out: TGI. In kind it is functional. Put shortly: as §1
Experiment [4] relates to HeLa. Nature of the experiment: Antiproliferative activity against human HeLa cells assessed as inhibition of cell proliferation incubated for 48 hrs by CCK8 assay. The format is functional, cell-based. A digest of the protocol: (§2)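 Human A549 lung, Hela cervical, Bel-7402 hepatocellular and MCF-7 breast cancer cells, plus mouse embryo fibroblast NIH3T3, tested for anti-proliferative activity by CCK-8 assay. For the matrine combination tests, the chalcone and matrine were used at a 1:1 molar ratio; values given as IC50.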
(Formazan colour is commonly taken as a measure of viable cells.)

For experiment [5], the system named is A549. Nature of the experiment: Antitumor activity against human A549 cells xenografted in Balb/ca-nu mouse assessed as tumor growth inhibition at 5 mg/kg, iv dosed every 3 days for total of 7 dosing rounds measured on day 14 after treatment. In kind it is functional. The settings on record: read-out: TGI. Put shortly:
as §1

A short description of experiment [6]: Antiproliferative activity against mouse NIH/3T3 cells assessed as inhibition of cell proliferation incubated for 48 hrs by CCK8 assay. The settings on record: NIH3T3, 48 h. The format is cell-based. Put shortly:
as §2

In experiment [7] the test system is A549. The experiment in a line: Antiproliferative activity against human A549 cells assessed as inhibition of cell proliferation incubated for 48 hrs by CCK8 assay. As to conditions: A549, 48 h. In kind it is functional, cell-based. Put shortly: as §2
In experiment [8] the test system is A549. The experiment in a line: Antitumor activity against human A549 cells xenografted in Balb/ca-nu mouse assessed as tumor growth inhibition at 5 mg/kg, iv dosed every 3 days for total of 7 dosing rounds measured on day 10 after treatment. The format is functional. As to conditions: read-out: TGI. A digest of the protocol:
as §1

In experiment [9] the test system is A549. The experiment in a line: Antitumor activity against human A549 cells xenografted in Balb/ca-nu mouse assessed as tumor growth inhibition at 5 mg/kg, iv dosed every 3 days for total of 7 dosing rounds measured on day 12 after treatment. The settings on record: read-out: TGI. In kind it is functional. Put shortly: as §1
Experiment [10] has as its system A549. Nature of the experiment: Antitumor activity against human A549 cells xenografted in Balb/ca-nu mouse assessed as tumor growth inhibition at 5 mg/kg, iv dosed every 3 days for total of 7 dosing rounds measured on day 18 after treatment. The settings on record: read-out: TGI. In kind it is functional. A digest of the protocol:
as §1

Experiment [11] can be described thus: Antiproliferative activity against human Bel7402 cells assessed as inhibition of cell proliferation incubated for 48 hrs by CCK8 assay. In kind it is functional, cell-based. As to conditions: Bel-7402, 48 h. Put shortly: as §2
Experiment [12] deals with A549. Nature of the experiment: Induction of apoptosis in human A549 cells at 15 to 50 uM incubated for 24 hrs by Annexin V-FITC/propidium iodide double staining based flow cytometry. In kind it is functional. Put shortly:
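A549 cells exposed for 24 h at three concentrations alongside a 0.1% DMSO control. Cells double-stained with Annexin V-FITC/propidium iodide and analysed by flow cytometry. Early apoptosis was read from the lower-right quadrant and late apoptosis from the upper-right, and both were summed. Done in triplicate, with statistics compared to control.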
For orientation: A flow cytometer gives signals particle by particle.

The test system of experiment [13] is MCF7. Nature of the experiment: Antiproliferative activity against human MCF7 cells assessed as inhibition of cell proliferation incubated for 48 hrs by CCK8 assay. The format is functional, cell-based. As to conditions: MCF7, 48 h. Put shortly:
as §2

In experiment [14] the test system is MCF7. The experiment in a line: Antiproliferative activity against human MCF7 cells assessed as inhibition of cell proliferation incubated for 48 hrs in presence of matrine by CCK8 assay. The format is functional, cell-based. The settings on record: MCF7, 48 h. A digest of the protocol: as §2
Experiment [15] deals with HeLa. The experiment in a line: Antiproliferative activity against human HeLa cells assessed as inhibition of cell proliferation incubated for 48 hrs in presence of matrine by CCK8 assay. The format is functional, cell-based. A digest of the protocol:
as §2

Experiment [16] deals with A549. The experiment in a line: Antiproliferative activity against human A549 cells assessed as inhibition of cell proliferation incubated for 48 hrs in presence of matrine by CCK8 assay. The format is functional, cell-based. As to conditions: A549, 48 h. Put shortly: as §2
The nature of experiment [17]: Antiproliferative activity against human Bel7402 cells assessed as inhibition of cell proliferation incubated for 48 hrs in presence of matrine by CCK8 assay. In kind it is functional, cell-based. The settings on record: Bel-7402, 48 h. Put shortly: as §2

`CC(=O)O[C@H]1C(=O)[C@@]2(C)[C@H]([C@H](OC(=O)c3ccccc3)[C@]3(O)C[C@H](OC(=O)[C@H](O)[C@@H](NC(=O)c4ccccc4)c4ccccc4)C(C)=C1C3(C)C)[C@]1(OC(C)=O)CO[C@@H]1C[C@@H]2O` [PACLITAXEL]: the inhibition in vivo at 5 mg/kg with A549 [1] is 85.4%; with A549 [3] it was 89.1%; in the experiment with A549 [5] it was 79.5%; in the experiment on A549 [8], 58.3%; with A549 [9], 70.4%; in the experiment on A549 [10] it was 88.9%. Further, in the experiment with A549 [2], the TGI entry was “Active”. For the same compound, the IC50 in the experiment on HeLa [4] worked out at 0.38 µM; in experiment [6] it was 20 µM; in the experiment with A549 [7] it was 2.82 µM.

Take `O=C1CCC[C@@H]2[C@H]3CCCN4CCC[C@@H](CN12)[C@@H]34` [MATRINE]: the IC50 (in the experiment on HeLa [4]; in experiment [11]; in the experiment with A549 [7]; with MCF7 [13]) was > 50 µM each time. The compound further registered an Activity with A549 [12] of 28.4%.

For `C#CCOc1ccc(C(=O)/C=C/c2ccccc2)c(O)c1`, the IC50 was > 50 µM in the experiment on MCF7 [14]; > 50 µM in the experiment on HeLa [4]; > 50 µM with HeLa [15]; > 50 µM with A549 [16]; > 50 µM in experiment [17]; 66.6 µM in [6]. Further, the IC50 in the experiment on A549 [7] and with MCF7 [13] was > 50 µM throughout.
